Measurements taken from ChEMBL document CHEMBL4354843, “Structure-Based Design of a Potent and Selective Covalent Inhibitor for SRC Kinase That Targets a P-Loop Cysteine” (J Med Chem, 2020).

Experiments:
[1] = molecular target: cAMP-dependent protein kinase catalytic subunit beta (Homo sapiens) (UniProt P22694); assay: Binding affinity to wild-type human full length PKAC-beta (M1 to F351 residues) expressed in bacterial expression system assessed as residual binding level at 1 uM by Kinomescan method relative to control
In short: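 Active-site-directed competition binding panel (KinomeScan) covering 468 kinases. Test agent was screened at 1 μM. The read-out is the remaining kinase signal expressed relative to a DMSO control. Scores above 35%, taken as weak binding, were not reported.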

[2] = molecular target: Mitogen-activated protein kinase kinase kinase 12 (DLK) (Homo sapiens) (UniProt Q12852); assay: Binding affinity to wild-type human full length DLK (M1 to P859 residues) expressed in mammalian expression system assessed as residual binding level at 1 uM by Kinomescan method relative to control
[3] = molecular target: Serine/threonine-protein kinase Nek1 (Homo sapiens) (UniProt Q96PY6); assay: Binding affinity to wild-type human partial length NEK1 (M1 to K278 residues) expressed in bacterial expression system assessed as residual binding level at 1 uM by Kinomescan method relative to control
Chain of Serine/threonine-protein kinase Nek1 (Homo sapiens) (Q96PY6 whole entry, the tested form may be a part): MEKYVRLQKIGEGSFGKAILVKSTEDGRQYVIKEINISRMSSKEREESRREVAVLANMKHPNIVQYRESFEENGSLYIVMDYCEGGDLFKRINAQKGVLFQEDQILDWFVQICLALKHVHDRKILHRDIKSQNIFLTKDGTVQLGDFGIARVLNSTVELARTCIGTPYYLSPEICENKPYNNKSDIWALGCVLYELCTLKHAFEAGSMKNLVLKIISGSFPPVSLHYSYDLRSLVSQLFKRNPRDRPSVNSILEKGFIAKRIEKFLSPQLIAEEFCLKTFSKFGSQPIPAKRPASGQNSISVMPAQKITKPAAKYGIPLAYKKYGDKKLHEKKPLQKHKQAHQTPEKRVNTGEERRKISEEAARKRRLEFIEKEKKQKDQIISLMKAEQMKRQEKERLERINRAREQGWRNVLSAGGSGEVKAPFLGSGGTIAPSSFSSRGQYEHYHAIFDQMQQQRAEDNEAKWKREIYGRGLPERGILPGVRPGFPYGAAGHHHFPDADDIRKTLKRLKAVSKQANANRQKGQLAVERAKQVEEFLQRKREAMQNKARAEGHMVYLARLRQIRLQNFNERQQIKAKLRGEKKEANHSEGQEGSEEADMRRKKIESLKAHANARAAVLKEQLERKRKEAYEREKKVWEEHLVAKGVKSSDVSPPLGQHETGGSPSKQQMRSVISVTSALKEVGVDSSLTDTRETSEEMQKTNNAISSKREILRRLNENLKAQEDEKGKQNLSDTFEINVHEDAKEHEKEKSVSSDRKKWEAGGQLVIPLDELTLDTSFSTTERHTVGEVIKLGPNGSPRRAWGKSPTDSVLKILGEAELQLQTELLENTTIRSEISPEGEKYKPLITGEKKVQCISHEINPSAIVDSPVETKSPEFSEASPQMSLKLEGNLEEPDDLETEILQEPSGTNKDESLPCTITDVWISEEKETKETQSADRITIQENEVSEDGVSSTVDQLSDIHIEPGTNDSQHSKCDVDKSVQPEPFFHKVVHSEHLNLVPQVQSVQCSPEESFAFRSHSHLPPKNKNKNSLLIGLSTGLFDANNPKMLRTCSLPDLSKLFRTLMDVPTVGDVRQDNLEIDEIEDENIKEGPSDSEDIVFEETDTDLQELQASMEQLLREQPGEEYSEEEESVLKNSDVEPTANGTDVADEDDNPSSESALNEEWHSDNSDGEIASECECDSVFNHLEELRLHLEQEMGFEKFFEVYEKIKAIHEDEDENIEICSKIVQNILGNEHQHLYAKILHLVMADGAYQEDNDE

[4] = molecular target: Ephrin type-A receptor 6 (Homo sapiens) (UniProt Q9UF33); assay: Binding affinity to wild-type human partial length EPHA6 (Y700 to E1046 residues) expressed in bacterial expression system assessed as residual binding level at 1 uM by Kinomescan method relative to control
[5] = molecular target: Serine/threonine-protein kinase Sgk3 (Homo sapiens) (UniProt Q96BR1); assay: Binding affinity to wild-type human partial length SGK3 (M119 to L496 residues) expressed in mammalian expression system assessed as residual binding level at 1 uM by Kinomescan method relative to control
Chain of Serine/threonine-protein kinase Sgk3 (Homo sapiens) (Q96BR1 whole entry, the tested form may be a part): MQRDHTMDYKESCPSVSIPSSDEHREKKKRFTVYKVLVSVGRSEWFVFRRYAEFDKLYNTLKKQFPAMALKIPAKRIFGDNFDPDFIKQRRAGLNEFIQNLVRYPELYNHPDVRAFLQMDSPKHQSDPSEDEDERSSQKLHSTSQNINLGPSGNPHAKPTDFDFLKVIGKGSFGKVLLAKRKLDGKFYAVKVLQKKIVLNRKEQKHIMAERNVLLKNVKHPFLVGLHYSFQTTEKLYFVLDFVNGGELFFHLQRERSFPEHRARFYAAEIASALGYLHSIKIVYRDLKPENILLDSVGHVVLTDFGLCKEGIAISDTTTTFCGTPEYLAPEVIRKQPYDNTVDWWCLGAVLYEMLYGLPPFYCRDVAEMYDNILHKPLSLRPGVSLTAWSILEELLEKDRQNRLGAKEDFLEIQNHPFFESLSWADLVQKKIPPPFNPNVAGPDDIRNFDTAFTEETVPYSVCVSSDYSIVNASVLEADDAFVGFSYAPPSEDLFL
In short: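 Active site-directed competition binding panel (KinomeScan, 468 kinases). Test compound at 1 μM. Read-out is kinase binding remaining versus DMSO control, expressed as percent of control. Scores above 35% are treated as weak binding.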

[6] = molecular target: Cytoplasmic tyrosine-protein kinase BMX (Homo sapiens) (UniProt P51813); assay: Binding affinity to wild-type human full length BMX (M1 to H675 residues) expressed in bacterial expression system assessed as residual binding level at 1 uM by Kinomescan method relative to control
In short: (§1)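 KinomeScan, an active site-directed competition binding panel of 468 kinases. The test compound was at 1 μM. The readout is remaining kinase binding as a percentage of the DMSO control. Scores above 35% were treated as weak binding and not listed.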

[7] = system: Mast/stem cell growth factor receptor Kit (Homo sapiens), P10721 [L576P]; assay: Binding affinity to human partial length KIT L576P mutant (Y545 to D952 residues) expressed in bacterial expression system assessed as residual binding level at 1 uM by Kinomescan method relative to control
Chain of Mast/stem cell growth factor receptor Kit (Homo sapiens), P10721 [L576P] (P10721 whole entry L576P, the tested form may be a part): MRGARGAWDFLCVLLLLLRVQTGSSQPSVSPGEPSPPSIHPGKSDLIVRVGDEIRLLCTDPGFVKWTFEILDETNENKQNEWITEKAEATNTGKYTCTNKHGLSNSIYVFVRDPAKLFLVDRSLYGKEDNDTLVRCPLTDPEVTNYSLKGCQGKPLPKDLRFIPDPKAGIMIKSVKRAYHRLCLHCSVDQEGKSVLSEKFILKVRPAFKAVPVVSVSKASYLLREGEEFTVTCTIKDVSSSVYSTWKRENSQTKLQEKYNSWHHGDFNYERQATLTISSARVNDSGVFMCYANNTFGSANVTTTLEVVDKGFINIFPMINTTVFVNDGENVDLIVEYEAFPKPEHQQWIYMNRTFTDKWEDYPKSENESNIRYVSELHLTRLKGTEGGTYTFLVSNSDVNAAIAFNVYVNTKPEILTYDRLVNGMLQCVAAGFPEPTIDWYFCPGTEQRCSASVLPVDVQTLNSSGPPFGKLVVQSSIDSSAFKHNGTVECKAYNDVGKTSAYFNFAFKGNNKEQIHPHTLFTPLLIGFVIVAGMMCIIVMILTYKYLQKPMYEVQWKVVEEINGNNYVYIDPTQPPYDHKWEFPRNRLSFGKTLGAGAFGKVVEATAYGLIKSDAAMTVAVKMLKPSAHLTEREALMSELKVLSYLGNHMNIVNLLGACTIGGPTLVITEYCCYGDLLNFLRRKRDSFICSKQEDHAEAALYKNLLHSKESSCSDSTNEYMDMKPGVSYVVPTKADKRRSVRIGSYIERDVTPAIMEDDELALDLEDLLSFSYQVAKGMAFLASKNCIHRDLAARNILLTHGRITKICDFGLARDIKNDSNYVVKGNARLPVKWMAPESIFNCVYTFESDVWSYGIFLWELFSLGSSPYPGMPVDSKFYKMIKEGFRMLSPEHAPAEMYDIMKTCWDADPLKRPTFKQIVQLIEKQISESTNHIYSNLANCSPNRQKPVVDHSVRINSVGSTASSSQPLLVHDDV
In short: (§2)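 KinomeScan active site-directed competition binding panel (468 kinases), compound tested at 1 μM. Result expressed as remaining kinase signal versus DMSO control (percent of control).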

[8] = molecular target: Leukocyte tyrosine kinase receptor (Homo sapiens) (UniProt P29376); assay: Binding affinity to wild-type human partial length LTK (P422 to S744 residues) expressed in bacterial expression system assessed as residual binding level at 1 uM by Kinomescan method relative to control
[9] = molecular target: 1-phosphatidylinositol 3-phosphate 5-kinase (Homo sapiens) (UniProt Q9Y2I7); assay: Binding affinity to wild-type human partial length PIKFYVE (F1512 to C2098 residues) expressed in mammalian expression system assessed as residual binding level at 1 uM by Kinomescan method relative to control
[10] = molecular target: Phosphatidylinositol 4,5-bisphosphate 3-kinase catalytic subunit beta isoform (Homo sapiens) (UniProt P42338); assay: Binding affinity to wild-type human partial length PIK3CB (P118 to S1070 residues) expressed in mammalian expression system assessed as residual binding level at 1 uM by Kinomescan method relative to control
[11] = molecular target: Serine/threonine-protein kinase 35 (Homo sapiens) (UniProt Q8TDR2); assay: Binding affinity to wild-type human partial length STK35 (G182 to A534 residues) expressed in bacterial expression system assessed as residual binding level at 1 uM by Kinomescan method relative to control
Chain of Serine/threonine-protein kinase 35 (Homo sapiens) (Q8TDR2 whole entry, the tested form may be a part): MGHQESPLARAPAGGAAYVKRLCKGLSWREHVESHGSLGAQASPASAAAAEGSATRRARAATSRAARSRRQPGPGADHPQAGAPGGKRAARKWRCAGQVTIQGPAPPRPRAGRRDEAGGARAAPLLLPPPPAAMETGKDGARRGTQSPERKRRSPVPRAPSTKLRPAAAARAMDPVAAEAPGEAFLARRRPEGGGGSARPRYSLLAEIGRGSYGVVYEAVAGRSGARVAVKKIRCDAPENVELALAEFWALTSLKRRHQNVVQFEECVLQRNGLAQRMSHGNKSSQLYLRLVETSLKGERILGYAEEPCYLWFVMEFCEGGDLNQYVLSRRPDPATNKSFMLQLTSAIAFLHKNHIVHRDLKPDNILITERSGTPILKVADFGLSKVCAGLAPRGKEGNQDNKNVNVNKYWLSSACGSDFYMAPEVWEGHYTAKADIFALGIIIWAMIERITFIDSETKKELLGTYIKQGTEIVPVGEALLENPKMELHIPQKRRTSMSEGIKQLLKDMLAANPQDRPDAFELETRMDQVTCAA

[12] = molecular target: Mitogen-activated protein kinase kinase kinase kinase 1 (Homo sapiens) (UniProt Q92918); assay: Binding affinity to wild-type human full length HPK1 (M1 to R799 residues) expressed in bacterial expression system assessed as residual binding level at 1 uM by Kinomescan method relative to control
In short: (§3)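 Active-site-directed KinomeScan competition binding panel covering 468 kinases, compound tested at 1 μM. Each readout is the kinase signal remaining with compound, expressed as a percentage of the DMSO control. […]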

[13] = molecular target: Dual specificity mitogen-activated protein kinase kinase 6 (Homo sapiens) (UniProt P52564); assay: Binding affinity to wild-type human partial length MEK6 (K36 to D334 residues) expressed in bacterial expression system assessed as residual binding level at 1 uM by Kinomescan method relative to control
Chain of Dual specificity mitogen-activated protein kinase kinase 6 (Homo sapiens) (P52564 whole entry, the tested form may be a part): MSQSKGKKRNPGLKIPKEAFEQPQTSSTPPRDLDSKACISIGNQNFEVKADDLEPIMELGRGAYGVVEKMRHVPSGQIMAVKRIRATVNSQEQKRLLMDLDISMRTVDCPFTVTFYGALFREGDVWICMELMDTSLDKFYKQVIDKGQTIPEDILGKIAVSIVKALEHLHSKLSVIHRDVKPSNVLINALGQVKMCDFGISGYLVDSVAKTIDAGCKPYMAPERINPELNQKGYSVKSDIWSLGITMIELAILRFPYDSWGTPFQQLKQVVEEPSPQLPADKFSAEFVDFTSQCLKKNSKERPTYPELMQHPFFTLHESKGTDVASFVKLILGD
In short: (§4)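 Active-site-directed competition binding panel of 468 kinases (KinomeScan), compound at 1 μM. The read-out is kinase remaining bound, given as a percentage of the DMSO control. […]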

[14] = molecular target: Serine/threonine-protein kinase tousled-like 1 (Homo sapiens) (UniProt Q9UKI8); assay: Binding affinity to wild-type human partial length TLK1 (K447 to A754 residues) expressed in bacterial expression system assessed as residual binding level at 1 uM by Kinomescan method relative to control
[15] = molecular target: Tyrosine-protein kinase Blk (Homo sapiens) (UniProt P51451); assay: Binding affinity to wild-type human partial length BLK (G211 to L503 residues) expressed in bacterial expression system assessed as residual binding level at 1 uM by Kinomescan method relative to control; in short: as §1
[16] = molecular target: Casein kinase I isoform gamma-3 (Homo sapiens) (UniProt Q9Y6M4); assay: Binding affinity to wild-type human full length CSNK1G3 (M1 to K447 residues) expressed in bacterial expression system assessed as residual binding level at 1 uM by Kinomescan method relative to control; in short: as §3
[17] = molecular target: Dual specificity protein kinase CLK3 (Homo sapiens) (UniProt P49761); assay: Binding affinity to wild-type human full length CLK3 (M1 to R490 residues) expressed in bacterial expression system assessed as residual binding level at 1 uM by Kinomescan method relative to control; in short: as §3
[18] = molecular target: Tyrosine-protein kinase Lyn (Homo sapiens) (UniProt P07948); assay: Binding affinity to wild-type human partial length LYN (C219 to Q511 residues) expressed in bacterial expression system assessed as residual binding level at 1 uM by Kinomescan method relative to control; in short: as §4
Chain of Tyrosine-protein kinase Lyn (Homo sapiens) (P07948 2-512 limits assumed): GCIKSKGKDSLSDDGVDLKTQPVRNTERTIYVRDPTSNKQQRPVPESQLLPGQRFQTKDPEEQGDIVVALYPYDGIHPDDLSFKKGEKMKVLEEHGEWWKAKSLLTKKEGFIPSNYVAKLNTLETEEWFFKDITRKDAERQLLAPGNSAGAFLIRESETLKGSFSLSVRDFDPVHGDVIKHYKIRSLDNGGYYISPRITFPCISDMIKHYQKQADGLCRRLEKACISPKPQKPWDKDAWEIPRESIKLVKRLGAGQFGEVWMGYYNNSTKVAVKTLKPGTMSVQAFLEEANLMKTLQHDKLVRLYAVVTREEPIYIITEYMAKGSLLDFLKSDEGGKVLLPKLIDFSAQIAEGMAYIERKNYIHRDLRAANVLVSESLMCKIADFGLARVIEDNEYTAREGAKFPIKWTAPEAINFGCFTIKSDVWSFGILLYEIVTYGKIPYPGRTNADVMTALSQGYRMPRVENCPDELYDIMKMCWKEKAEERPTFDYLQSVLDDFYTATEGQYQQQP

[19] = system: Proto-oncogene tyrosine-protein kinase receptor Ret (Homo sapiens), P07949 [M918T]; assay: Binding affinity to human partial length RET M918T mutant (E713 to D1014 residues) expressed in bacterial expression system assessed as residual binding level at 1 uM by Kinomescan method relative to control; in short: as §2
[20] = molecular target: Calcium/calmodulin-dependent protein kinase type II subunit delta (Homo sapiens) (UniProt Q13557); assay: Binding affinity to wild-type human partial length CAMK2D (M1 to E329 residues) expressed in bacterial expression system assessed as residual binding level at 1 uM by Kinomescan method relative to control
Chain of Calcium/calmodulin-dependent protein kinase type II subunit delta (Homo sapiens) (Q13557 whole entry, the tested form may be a part): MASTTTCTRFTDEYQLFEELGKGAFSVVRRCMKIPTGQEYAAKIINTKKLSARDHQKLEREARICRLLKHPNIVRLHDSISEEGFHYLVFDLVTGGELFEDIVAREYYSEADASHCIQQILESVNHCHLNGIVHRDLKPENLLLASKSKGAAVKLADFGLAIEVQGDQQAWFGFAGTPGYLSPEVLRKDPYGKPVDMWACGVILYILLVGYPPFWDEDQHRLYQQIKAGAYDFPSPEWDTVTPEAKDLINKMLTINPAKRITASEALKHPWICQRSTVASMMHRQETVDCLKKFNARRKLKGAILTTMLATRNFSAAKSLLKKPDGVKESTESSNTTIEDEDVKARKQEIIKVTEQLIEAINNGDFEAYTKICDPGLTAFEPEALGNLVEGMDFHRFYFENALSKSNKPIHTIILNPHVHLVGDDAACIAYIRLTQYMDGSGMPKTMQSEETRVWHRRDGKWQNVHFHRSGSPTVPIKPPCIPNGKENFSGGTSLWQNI

SMILES: C=CC(=O)Nc1ccccc1Nc1nc(Nc2ccc(N3CCN(C)CC3)cc2)ncc1C(=O)Nc1c(C)cccc1Cl
- Activity [1]: 100%
- Activity [2]: 97%
- Activity [3]: 100%
- Activity [4]: 100%
- Activity [5]: 86%
- Activity [6]: 48%
- Activity [7]: 65%
- Activity [8]: 100%
- Activity [9]: 100%
- Activity [10]: 100%
- Activity [11]: 100%
- Activity [12]: 100%
- Activity [13]: 99%
- Activity [14]: 100%
- Activity [15]: 0.15%
- Activity [16]: 100%
- Activity [17]: 100%
- Activity [18]: 2.8%
- Activity [19]: 87%
- Activity [20]: 100%
